Laboratory results from ChEMBL document CHEMBL1131049, “Antiviral activities of methylated nordihydroguaiaretic acids. 2. Targeting herpes simplex virus replication by the mutation insensitive transcription inhibitor tetra-O-methyl-NDGA” (J Med Chem, 1998).
Several values for one entry are separate records, joined by “and”; a condition that tells them apart may be missing. Equal entries are not always repeated.

Tests used:
[1] = Ralative safety was expressed as Selective index (TC50/IC50) at HSV-1 passage 1 in vero cells; assay type: functional
Summary of the method: (§1)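 SI = TC50/IC50 per passage. IC50 comes from serial passage of HSV-1 Sm44 or HSV-2 Sav in Vero cells (100 TCID50, drug added 2 h p.i., CPE read-out, triplicates). TC50 comes from uninfected Vero cells by a tetrazolium viability assay, run three times in triplicate and averaged.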

Vero [2] = test: Comparative Potency (IC50s) at HSV-1 passage 9 in vero cells; assay type: functional, cell-based; details: Chlorocebus sabaeus
Summary of the method: (§2)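 Vero cells infected with 100 TCID50 of HSV-1 (Sm44) or HSV-2 (Sav); compound in DMSO diluted in medium and added 2 h post-infection, triplicates per concentration. Passaging: virus recovered from cultures at the IC50 infected fresh Vero cells, and the IC50 was redetermined each passage.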

Vero [3] = test: Comparative Potency (IC50s) at HSV-1 passage 7 in vero cells; assay type: functional, cell-based; details: Chlorocebus sabaeus; summary of the method: as §2
[4] = Ralative safety was expressed as Selective index (TC50/IC50) at HSV-1 passage 3 in vero cells; assay type: functional; summary of the method: as §1
Vero [5] = test: Comparative Potency (IC50s) at HSV-2 passage 4 in vero cells; assay type: functional, cell-based; details: Chlorocebus sabaeus; summary of the method: as §2
[6] = Ralative safety was expressed as Selective index (TC50/IC50) at HSV-1 passage 6 in vero cells; assay type: functional; summary of the method: as §1
[7] = Ralative safety was expressed as Selective index (TC50/IC50) at HSV-1 passage 9 in vero cells; assay type: functional; summary of the method: as §1
[8] = Ralative safety was expressed as Selective index (TC50/IC50) at HSV-1 passage 10 in vero cells; assay type: functional; summary of the method: as §1
Vero [9] = test: Comparative Potency (IC50s) at HSV-1 passage 6 in vero cells; assay type: functional, cell-based; details: Chlorocebus sabaeus; summary of the method: as §2
Vero [10] = test: Comparative Potency (IC50s) at HSV-2 passage 3 in vero cells; assay type: functional, cell-based; details: Chlorocebus sabaeus; summary of the method: as §2
[11] = Ralative safety was expressed as Selective index (TC50/IC50) at HSV-2 passage 4 in vero cells; assay type: functional; summary of the method: as §1
[12] = Ralative safety was expressed as Selective index (TC50/IC50) at HSV-2 passage 1 in vero cells; assay type: functional; summary of the method: as §1
[13] = Ralative safety was expressed as Selective index (TC50/IC50) at HSV-1 passage 8 in vero cells; assay type: functional; summary of the method: as §1
Vero [14] = test: Comparative Potency (IC50s) at HSV-2 passage 2 in vero cells; assay type: functional, cell-based; details: Chlorocebus sabaeus; summary of the method: as §2
[15] = Ralative safety was expressed as Selective index (TC50/IC50) at HSV-1 passage 5 in vero cells; assay type: functional; summary of the method: as §1
Vero [16] = test: Comparative Potency (IC50s) at HSV-1 passage 4 in vero cells; assay type: functional, cell-based; details: Chlorocebus sabaeus; summary of the method: as §2
Vero [17] = test: Comparative Potency (IC50s) at HSV-1 passage 3 in vero cells; assay type: functional, cell-based; details: Chlorocebus sabaeus; summary of the method: as §2
Vero [18] = test: Comparative Potency (IC50s) at HSV-1 passage 8 in vero cells; assay type: functional, cell-based; details: Chlorocebus sabaeus; summary of the method: as §2
[19] = Ralative safety was expressed as Selective index (TC50/IC50) at HSV-1 passage 4 in vero cells; assay type: functional; summary of the method: as §1
Vero [20] = test: Comparative Potency (IC50s) at HSV-1 passage 2 in vero cells; assay type: functional, cell-based; details: Chlorocebus sabaeus; summary of the method: as §2
[21] = Ralative safety was expressed as Selective index (TC50/IC50) at HSV-1 passage 7 in vero cells; assay type: functional; summary of the method: as §1
[22] = Ralative safety was expressed as Selective index (TC50/IC50) at HSV-2 passage 3 in vero cells; assay type: functional; summary of the method: as §1
[23] = Ralative safety was expressed as Selective index (TC50/IC50) at HSV-2 passage 2 in vero cells; assay type: functional; summary of the method: as §1
Vero [24] = test: Comparative Potency (IC50s) at HSV-1 passage 5 in vero cells; assay type: functional, cell-based; details: Chlorocebus sabaeus; summary of the method: as §2
Vero [25] = test: Comparative Potency (IC50s) at HSV-2 passage 1 in vero cells; assay type: functional, cell-based; details: Chlorocebus sabaeus; summary of the method: as §2
[26] = Ralative safety was expressed as Selective index (TC50/IC50) at HSV-1 passage 2 in vero cells; assay type: functional; summary of the method: as §1
[27] = Relative safety was expressed as Selective index (TC50/IC50) at HSV-1 passage 5 in vero cells; assay type: functional; summary of the method: as §1
[28] = Relative safety was expressed as Selective index (TC50/IC50) at HSV-1 passage 1 in vero cells; assay type: functional; summary of the method: as §1
[29] = Relative safety was expressed as Selective index (TC50/IC50) at HSV-1 passage 2 in vero cells; assay type: functional; summary of the method: as §1
[30] = Relative safety was expressed as Selective index (TC50/IC50) at HSV-1 passage 7 in vero cells; assay type: functional; summary of the method: as §1
[31] = Mortality in 5 mice when intraperitoneally administered daily once for 7 days at dose 50 mg/kg; assay type: ADME, organism-based; parameters: dose 50 mg/kg, route intraperitoneal; details: mouse, in vivo, ip, 168 h
[32] = Relative safety was expressed as Selective index (TC50/IC50) at HSV-1 passage 3 in vero cells; assay type: functional; summary of the method: as §1
[33] = Relative safety was expressed as Selective index (TC50/IC50) at HSV-1 passage 10 in vero cells; assay type: functional; summary of the method: as §1
Mus musculus [34] = test: Percent Change in body weight of 5 mice when intraperitoneally administered daily once for 1 day at dose 300 mg/kg; assay type: functional; details: route intraperitoneal
[35] = Relative safety was expressed as Selective index (TC50/IC50) at HSV-2 passage 4 in vero cells; assay type: functional; summary of the method: as §1
[36] = Relative safety was expressed as Selective index (TC50/IC50) at HSV-2 passage 3 in vero cells; assay type: functional; summary of the method: as §1
[37] = Relative safety was expressed as Selective index (TC50/IC50) at HSV-2 passage 2 in vero cells; assay type: functional; summary of the method: as §1
[38] = Relative safety was expressed as Selective index (TC50/IC50) at HSV-1 passage 8 in vero cells; assay type: functional; summary of the method: as §1
[39] = Relative safety was expressed as Selective index (TC50/IC50) at HSV-1 passage 4 in vero cells; assay type: functional; summary of the method: as §1
Vero [40] = test: Comparative Potency (IC50s) at HSV-1 passage 10 in vero cells; assay type: functional, cell-based, Chlorocebus sabaeus; summary of the method: as §2
[41] = Relative safety was expressed as Selective index (TC50/IC50) at HSV-2 passage 1 in vero cells; assay type: functional; summary of the method: as §1
Mus musculus [42] = test: Percent Change in body weight of 5 mice when intraperitoneally administered daily once for 7 days at dose 50 mg/kg; assay type: functional; details: route intraperitoneal
[43] = Mortality in 5 mice when intraperitoneally administered daily once for 7 days at dose 100 mg/kg; assay type: ADME, organism-based; parameters: dose 100 mg/kg, route intraperitoneal; details: mouse, in vivo, ip, 168 h
[44] = Relative safety was expressed as Selective index (TC50/IC50) at HSV-1 passage 6 in vero cells; assay type: functional; summary of the method: as §1
[45] = Mortality in 5 mice when intraperitoneally administered daily once for 7 days at dose 25 mg/kg; assay type: ADME, organism-based; parameters: dose 25 mg/kg, route intraperitoneal; details: mouse, in vivo, ip, 168 h
[46] = Relative safety was expressed as Selective index (TC50/IC50) at HSV-1 passage 9 in vero cells; assay type: functional; summary of the method: as §1
[47] = Mortality in 5 mice when intraperitoneally administered daily twice for 5 days at dose 50 mg/kg; assay type: ADME, organism-based; parameters: dose 50 mg/kg, route intraperitoneal; details: mouse, in vivo, ip, 120 h

Nc1nc2c(ncn2COCCO)c(=O)[nH]1 [ACYCLOVIR]
Selectivity index [1]: 589 | IC50 (Vero [2]): 379 µM | IC50 (Vero [3]): 190 µM | Selectivity index [4]: 50 | IC50 (Vero [5]): > 88.8 µM | Selectivity index [6]: 34 | Selectivity index [7]: 11 | Selectivity index [8]: 10 | IC50 (Vero [9]): 131 µM | IC50 (Vero [10]): 62.8 µM | Selectivity index [11]: 50 | Selectivity index [12]: 667 | Selectivity index [13]: 23 | IC50 (Vero [14]): > 44.4 µM | Selectivity index [15]: 40 | IC50 (Vero [16]): 138 µM | IC50 (Vero [17]): > 88.8 µM | IC50 (Vero [18]): 444 µM | Selectivity index [19]: 32 | IC50 (Vero [20]): 37.8 µM | Selectivity index [21]: 23 | Selectivity index [22]: 70 | Selectivity index [23]: 100 | IC50 (Vero [24]): 111 µM | IC50 (Vero [25]): 6.66 µM | Selectivity index [26]: 117

COc1ccc(C[C@@H](C)[C@@H](C)Cc2ccc(OC)c(OC)c2)cc1OC [TERAMEPROCOL]
Selectivity index [27]: 24.7 | Selectivity index [28]: 13.7 | Selectivity index [29]: 36.4 | IC50 (Vero [2]): 8.82 µM | IC50 (Vero [3]): 6.98 µM | Selectivity index [30]: 22.9 | Mortality [31]: 0 | IC50 (Vero [5]): 11.1 µM | Selectivity index [32]: 19.4 | Selectivity index [33]: 33.5 | Change (Mus musculus [34]): -2.66% | Selectivity index [35]: 14.4 | IC50 (Vero [9]): 6.98 µM | Selectivity index [36]: 14.4 | Selectivity index [37]: 14.4 | Selectivity index [38]: 16.1 | IC50 (Vero [10]): 11.1 µM | IC50 (Vero [14]): 11.1 µM | IC50 (Vero [16]): 5.97 µM | Selectivity index [39]: 26.8 | IC50 (Vero [17]): 8.24 µM | IC50 (Vero [18]): 9.91 µM | IC50 (Vero [40]): 11.7 µM and 4.47 µM | Selectivity index [41]: 38.3 | Change (Mus musculus [42]): -2.8% | IC50 (Vero [20]): 4.4 µM | Mortality [43]: 0 | Selectivity index [44]: 22.9 | IC50 (Vero [24]): 6.48 µM | Mortality [45]: 0 | IC50 (Vero [25]): 4.18 µM | Selectivity index [46]: 18.1 | Mortality [47]: 1
